In ChEMBL document CHEMBL3797089, “Morusin Induces TRAIL Sensitization by Regulating EGFR and DR5 in Human Glioblastoma Cells” (J Nat Prod, 2016):
Activity calls are given as the source filed them. The rule behind the calls is not given here.

Columns and labels:
U-87 MG [1] = assay: Induction of apoptosis in human U87MG cells assessed as increase in cleaved caspase 8 levels at 2.5 uM after 24 hrs by Western blot analysis in presence of TRAIL; type: functional, cell-based; settings: U-87MG ATCC
Method in brief: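 U87MG and T98G given TRAIL 25 ng/mL plus morusin 2.5 μM together for 24 h; single-agent arms used TRAIL 50 ng/mL or morusin 5 μM. Lysates immunoblotted for cleaved caspase 3, 8, 9 and cleaved PARP, with β-actin as internal control.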

[2] = Reduction of PDGFR expression in human U251MG cells at 25 uM after 24 hrs by Western blot analysis; type: functional, cell-based; settings: U-251
Method in brief: (§1)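 LN18, U87MG, T98G, U251MG and U373MG glioblastoma cells were exposed to morusin for 24 h. Cells were maintained in DMEM, MEM or RPMI with 10% FBS at 37 °C and 5% CO2. Whole-cell lysates were Western blotted for receptor proteins, with β-actin as internal control.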

[3] = biological target: Signal transducer and activator of transcription 3 (Homo sapiens) (UniProt P40763); assay: Inhibition of STAT3 phosphorylation in human U373MG cells measured up to 25 uM after 24 hrs by Western blot analysis; type: cell-based; settings: U-373MG ATCC
Sequence of Signal transducer and activator of transcription 3 (Homo sapiens) (P40763 whole entry): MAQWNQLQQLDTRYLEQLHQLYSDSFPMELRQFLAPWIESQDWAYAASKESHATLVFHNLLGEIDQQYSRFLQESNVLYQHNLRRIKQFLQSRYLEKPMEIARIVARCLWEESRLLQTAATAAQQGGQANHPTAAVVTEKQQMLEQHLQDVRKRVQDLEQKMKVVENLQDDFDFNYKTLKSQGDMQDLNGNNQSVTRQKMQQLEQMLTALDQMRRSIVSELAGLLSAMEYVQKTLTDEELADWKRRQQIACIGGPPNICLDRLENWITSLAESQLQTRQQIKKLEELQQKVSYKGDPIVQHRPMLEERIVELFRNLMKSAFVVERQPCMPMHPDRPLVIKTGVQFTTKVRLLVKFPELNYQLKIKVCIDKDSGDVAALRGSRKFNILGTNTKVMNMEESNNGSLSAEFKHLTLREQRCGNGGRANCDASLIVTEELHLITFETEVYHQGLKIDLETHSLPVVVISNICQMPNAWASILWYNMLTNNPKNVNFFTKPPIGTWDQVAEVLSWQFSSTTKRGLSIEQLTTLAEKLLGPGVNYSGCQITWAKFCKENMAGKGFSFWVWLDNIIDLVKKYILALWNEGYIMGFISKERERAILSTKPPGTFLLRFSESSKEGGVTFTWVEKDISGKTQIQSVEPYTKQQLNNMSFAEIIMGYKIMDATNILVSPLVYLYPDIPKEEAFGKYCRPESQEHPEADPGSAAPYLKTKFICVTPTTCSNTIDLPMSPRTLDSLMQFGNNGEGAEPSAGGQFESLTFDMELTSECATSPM
Method in brief: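 Cells grown in MEM (U87MG) or RPMI (U373MG) with 10% FBS, 5% CO2, 37 °C. Treated for 24 h with the indicated concentrations of morusin (DMSO stock). Whole-cell lysates immunoblotted for phosphorylated and total proteins, with β-actin as internal control.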

[4] = biological target: Epidermal growth factor receptor (Homo sapiens) (UniProt P00533); assay: Inhibition of EGFR phosphorylation in human U373MG cells measured up to 25 uM after 24 hrs by Western blot analysis; type: cell-based; settings: U-373MG ATCC
Sequence of Epidermal growth factor receptor (Homo sapiens) (P00533 whole entry): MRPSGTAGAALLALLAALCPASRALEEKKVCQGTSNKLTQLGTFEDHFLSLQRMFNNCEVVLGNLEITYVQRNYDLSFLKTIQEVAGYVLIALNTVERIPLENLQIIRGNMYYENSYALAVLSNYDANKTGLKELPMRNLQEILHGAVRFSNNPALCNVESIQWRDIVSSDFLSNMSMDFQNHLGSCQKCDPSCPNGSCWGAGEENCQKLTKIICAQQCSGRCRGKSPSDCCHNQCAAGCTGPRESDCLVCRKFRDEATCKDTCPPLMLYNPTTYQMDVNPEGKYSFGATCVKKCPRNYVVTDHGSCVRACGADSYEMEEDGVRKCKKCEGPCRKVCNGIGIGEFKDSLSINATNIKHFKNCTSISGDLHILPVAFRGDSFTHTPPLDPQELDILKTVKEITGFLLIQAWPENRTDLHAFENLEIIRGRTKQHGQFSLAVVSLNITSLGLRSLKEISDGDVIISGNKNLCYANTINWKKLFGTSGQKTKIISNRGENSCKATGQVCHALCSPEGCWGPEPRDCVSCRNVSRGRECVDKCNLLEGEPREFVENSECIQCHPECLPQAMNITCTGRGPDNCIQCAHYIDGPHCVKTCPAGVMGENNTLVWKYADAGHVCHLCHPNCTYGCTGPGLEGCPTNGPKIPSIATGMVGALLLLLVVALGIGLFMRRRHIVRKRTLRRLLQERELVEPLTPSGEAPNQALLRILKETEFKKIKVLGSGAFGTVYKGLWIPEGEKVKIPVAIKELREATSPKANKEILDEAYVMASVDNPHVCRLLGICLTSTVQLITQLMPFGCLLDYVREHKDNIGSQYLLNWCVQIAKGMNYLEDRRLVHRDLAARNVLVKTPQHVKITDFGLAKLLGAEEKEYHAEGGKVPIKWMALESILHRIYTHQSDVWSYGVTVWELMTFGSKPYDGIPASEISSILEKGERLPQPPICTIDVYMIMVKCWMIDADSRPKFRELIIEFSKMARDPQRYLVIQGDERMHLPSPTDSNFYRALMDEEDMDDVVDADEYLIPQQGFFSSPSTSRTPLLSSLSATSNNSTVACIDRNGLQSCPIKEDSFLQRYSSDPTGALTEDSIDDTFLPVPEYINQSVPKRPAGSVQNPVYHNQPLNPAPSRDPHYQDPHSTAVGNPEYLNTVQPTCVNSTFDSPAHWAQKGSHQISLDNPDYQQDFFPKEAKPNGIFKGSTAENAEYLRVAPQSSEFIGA
Method in brief: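 U87MG and U373MG exposed to a range of morusin concentrations for 24 h. Whole-cell lysates immunoblotted for phosphorylated EGFR, with β-actin as internal control.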

[5] = Reduction of XIAP expression in human U373MG cells after 24 hrs by Western blot analysis; type: functional, cell-based; settings: U-373MG ATCC
Method in brief: (§2)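 U87MG (MEM) and U373MG (RPMI) cells were given graded morusin concentrations for 24 h. Whole-cell extracts were immunoblotted for anti-apoptotic proteins, with β-actin as loading control.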

[6] = Reduction of XIAP expression in human U87MG cells at 25 uM by Western blot analysis; type: functional, cell-based; settings: U-87MG ATCC, TDE = time-dependent effect
Method in brief: (§3)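 Time course: U87MG and U373MG cells were exposed to 25 μM morusin for the indicated times. Whole-cell extracts were Western blotted, with β-actin as internal control.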

LN-18 [7] = assay: Effect on DcR1 expression in human LN18 cells upto 25 uM after 24 hrs by Western blot analysis; type: functional, cell-based
Method in brief: (§4)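 Cells exposed to a range of morusin concentrations for 24 h. Cell extracts immunoblotted for DR4, DR5, DcR1 and DcR2, with β-actin as internal control and HRP-conjugated secondary antibodies (1:5000).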

[8] = Cytotoxicity against human U251MG cells assessed as reduction in cell viability after 24 hrs by MTT assay; type: functional, cell-based; settings: U-251, 24 h
Method in brief: (§5)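 Seeded 3–5 × 10^3 cells/well, treated the next day with a range of morusin (DMSO stock) for 24 h, 37 °C, 5% CO2. Then fresh medium with 1 mg/mL MTT for 2 h at 37 °C, lysis buffer overnight at 37 °C, OD 570 nm. Mean ± SD from at least three independent experiments in triplicate.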

U373 MG [9] = assay: Induction of DR5 expression in human U373MG cells at 25 uM after 24 hrs by FITC-conjugated flow cytometric analysis; type: functional, cell-based; settings: U-373MG ATCC
Method in brief: (§6)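 Cells given 25 μM morusin for 24 h, then stained on ice for 30 min with 0.5 μg/mL FITC-conjugated anti-DR4, anti-DR5 or isotype IgG in FACS buffer. Surface expression read by flow cytometry.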

U-251 [10] = assay: Effect on DR4 expression in human U251MG cells upto 25 uM after 24 hrs by Western blot analysis; type: functional, cell-based; method in brief: as §4
[11] = Reduction of survivin expression in human U87MG cells at 25 uM by Western blot analysis; type: functional, cell-based; settings: U-87MG ATCC, TDE = time-dependent effect; method in brief: as §3
U373 MG [12] = assay: Effect on cIAP1 expression in human U373MG cells at 12 to 25 uM after 24 hrs by Western blot analysis; type: functional, cell-based; settings: U-373MG ATCC
Method in brief: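 U87MG and U373MG exposed to a range of morusin concentrations for 24 h. Whole-cell extracts immunoblotted for cIAP1, with β-actin as internal control.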

U-251 [13] = assay: Induction of DR5 expression in human U251MG cells after 24 hrs by Western blot analysis; type: functional, cell-based; method in brief: as §4
U-87 MG [14] = assay: Induction of DR4 expression in human U87MG cells at 25 uM after 24 hrs by FITC-conjugated flow cytometric analysis; type: functional, cell-based; settings: U-87MG ATCC; method in brief: as §6
U-251 [15] = assay: Induction of DR5 expression in human U251MG cells at 25 uM after 24 hrs by FITC-conjugated flow cytometric analysis; type: functional, cell-based; method in brief: as §6
T98G [16] = assay: Reduction of PDGFR expression in human T98G cells at 25 uM after 24 hrs by Western blot analysis; type: functional, cell-based; method in brief: as §1
[17] = Reduction of survivin mRNA expression in human U87MG cells at 25 uM by RT-qPCR analysis; type: functional, cell-based; settings: U-87MG ATCC, TDE = time-dependent effect
Method in brief: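 U87MG cells were exposed to 25 μM morusin over a time course. Total RNA (1 μg) was reverse transcribed, and XIAP and survivin transcripts were measured by RT-qPCR against GAPDH. Results are mean ± SD from at least three independent experiments.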

U-87 MG [18] = assay: Induction of DR5 expression in human U87MG cells at 25 uM by Western blot analysis; type: functional, cell-based; settings: U-87MG ATCC, TDE = time-dependent effect
Method in brief: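 Time course: U87MG and U373MG cells held at 25 μM morusin for the times indicated. Extracts immunoblotted (cIAP1 or DR5), with β-actin as loading control.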

T98G [19] = assay: Induction of apoptosis in human T98G cells assessed as apoptic cells at 20 uM after 24 hrs by V-FITC/propidium iodide staining based flow cytometric analysis in presence of TRAIL; type: functional, cell-based
Method in brief: (§7)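 (2–3) × 10^5 cells/well given TRAIL 50 ng/mL with morusin 20 μM for 24 h. Annexin V-FITC/PI double staining, flow cytometry; annexin V-positive cells counted as apoptotic. Mean ± SD, t-test against mock.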

[20] = Reduction of survivin expression in human U373MG cells after 24 hrs by Western blot analysis; type: functional, cell-based; settings: U-373MG ATCC; method in brief: as §2
LN-18 [21] = assay: Effect on DcR2 expression in human LN18 cells upto 25 uM after 24 hrs by Western blot analysis; type: functional, cell-based; method in brief: as §4
U-87 MG [22] = assay: Induction of apoptosis in human U87MG cells assessed as apoptic cells at 20 uM after 24 hrs by V-FITC/propidium iodide staining based flow cytometric analysis in presence of TRAIL; type: functional, cell-based; settings: U-87MG ATCC; method in brief: as §7
[23] = Cytotoxicity against human U373MG cells assessed as reduction in cell viability measured up to 20 uM after 24 hrs by MTT assay in presence of TRAIL; type: functional, U-373MG ATCC
Method in brief: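 MTT viability. 3–5 × 10^3 cells/well, treated the next day with TRAIL 100 ng/mL plus increasing morusin concentrations for 24 h. 1 mg/mL MTT for 2 h at 37 °C, lysis overnight, OD 570 nm. Living-cell fractions were used for combination index analysis. Mean ± SD, at least three independent experiments.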

T98G [24] = assay: Cytotoxicity against human T98G cells assessed as reduction in cell viability after 24 hrs by MTT assay; type: functional, cell-based; method in brief: as §5
[25] = Reduction of EGFR expression in human U87MG cells at 25 uM after 24 hrs by Western blot analysis; type: functional, cell-based; settings: U-87MG ATCC; method in brief: as §1

## CC(C)=CCc1c(-c2ccc(O)cc2O)oc2c3c(cc(O)c2c1=O)OC(C)(C)C=C3 [MORUSIN]
U-87 MG [1]
  Activity: Active
[2]
  Activity: Active
[3]
  inhibition: Active
[4]
  inhibition: Active
[5]
  inhibition: Dose-dependent effect
[6]
  inhibition: tde
LN-18 [7]
  Activity: inactive
[8]
  IC50: 24 µM
U373 MG [9]
  Activity: Active
U-251 [10]
  Activity: inactive
[11]
  inhibition: tde
U373 MG [12]
  Activity: inactive
U-251 [13]
  Activity: Dose-dependent effect
U-87 MG [14]
  Activity: inactive
U-251 [15]
  Activity: Active
T98G [16]
  Activity: Active
[17]
  Activity: tde
U-87 MG [18]
  Activity: tde
T98G [19]
  Activity: Active
[20]
  inhibition: Dose-dependent effect
LN-18 [21]
  Activity: inactive
U-87 MG [22]
  Activity: Active
[23]
  CI: <0.8
T98G [24]
  IC50: 24 µM
[25]
  Activity: Active
